Assay [1] concerns the target Mitogen-activated protein kinase 9 (Homo sapiens, UniProt P45984). Nature of the assay: Inhibition of JNK2 Lys2 labeling site in human Huh-7 cell lysate at 1 uM by KiNativ Profiling analysis relative to control. The format is subcellular.
For assay [2], the target named is Serine/threonine-protein kinase B-raf (Homo sapiens, UniProt P15056). Nature of the assay: Inhibition of BRAF (unknown origin) Lys2 labeling site by KiNativ Profiling analysis.
The next assay concerns BaF3. Nature of the assay: Antiproliferative activity against parental mouse BaF3 cells harbouring Bcr/Abl assessed reduction in cell viability measured after 48 hrs by Celltiter-glo assay. Particulars: BaF3, 48 h. Format: functional, cell-based. In outline:
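Cells were grown with serial dilutions of compound for 48 h, and viability was read by CellTiter-Glo. IC50 was derived from the dose–response curve. Parental Ba/F3 cells were grown in the presence of interleukin 3. The BCR-ABL line is BCR-ABL-dependent Ba/F3.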
For orientation: In ATP-based viability assays light output follows the ATP content of the culture.

For assay [3], the target named is Cyclin-dependent kinase 6 (Homo sapiens) (UniProt Q00534). Nature of the assay: Inhibition of CDK6 Lys2 labeling site in human A-375 cells at 5 uM by KiNativ Profiling analysis relative to control. The format is cell-based. In outline:
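Intact A375 melanoma cells were treated with compound at 5 or 0.5 μM, then lysed. Lysate kinases were labeled with a lysine-reactive ATP or ADP-biotin probe (KiNativ). Inhibition is read as protection of each kinase labeling site from probe labeling.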

Assay [4] deals with Cyclin-dependent kinase 11B (Homo sapiens) (UniProt P21127). Briefly: Inhibition of PITSLRE Lys2 labeling site in human A-375 cells at 5 uM by KiNativ Profiling analysis relative to control. Format: cell-based.
Assay [5] has as its target Serine/threonine-protein kinase PLK1 (Homo sapiens) (UniProt P53350). Nature of the assay: Inhibition of PLK1 Lys1 labeling site in human A-375 cells at 5 uM by KiNativ Profiling analysis relative to control. Format: cell-based.
Assay [6] deals with T1, Phosphatidylinositol 5-phosphate 4-kinase type-2 gamma (Homo sapiens) (UniProt Q8TBX8).
T1 sequence (whole entry): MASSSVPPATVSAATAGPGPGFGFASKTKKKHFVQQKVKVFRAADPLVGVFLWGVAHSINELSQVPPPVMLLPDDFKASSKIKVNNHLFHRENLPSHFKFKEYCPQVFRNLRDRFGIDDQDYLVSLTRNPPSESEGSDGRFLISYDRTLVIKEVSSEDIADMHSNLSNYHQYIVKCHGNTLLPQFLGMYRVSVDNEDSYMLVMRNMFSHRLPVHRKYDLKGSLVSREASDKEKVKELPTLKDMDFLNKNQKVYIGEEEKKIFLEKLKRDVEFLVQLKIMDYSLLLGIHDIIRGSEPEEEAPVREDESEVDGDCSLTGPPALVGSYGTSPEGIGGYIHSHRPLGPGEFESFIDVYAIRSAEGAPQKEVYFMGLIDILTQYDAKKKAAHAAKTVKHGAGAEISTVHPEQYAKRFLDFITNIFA
Nature of the assay: Inhibition of PIP4K2C ATP labeling site harbouring VKELPTLKDMDFLNK in human A-375 cells at 0.5 uM by KiNativ Profiling analysis relative to control. The format is cell-based. The essentials: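 Live A375 melanoma cells were treated with compound at 5 or 0.5 μM, then lysed. Lysates were labeled with a lysine-reactive ATP or ADP-biotin probe. Read-out was the compound's protection of kinase labeling sites from probe labeling (KiNativ).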

The target of assay [7] is Ribosomal protein S6 kinase alpha-3 (Homo sapiens) (UniProt P51812). Briefly: Inhibition of RSK2 domain2 Protein Kinase Domain in human A-375 cells at 0.5 uM by KiNativ Profiling analysis relative to control. Format: cell-based. In outline:
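Live A375 melanoma cells treated with compound at 5 or 0.5 μM, then lysed. Lysate kinases were labeled with a lysine-reactive ATP or ADP-biotin probe. Inhibition was read as protection of labeling sites from the probe.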

The target in assay [8] is T2, Serine/threonine-protein kinase TAO1 (Homo sapiens) (UniProt Q7L7X3).
T2 sequence (whole entry): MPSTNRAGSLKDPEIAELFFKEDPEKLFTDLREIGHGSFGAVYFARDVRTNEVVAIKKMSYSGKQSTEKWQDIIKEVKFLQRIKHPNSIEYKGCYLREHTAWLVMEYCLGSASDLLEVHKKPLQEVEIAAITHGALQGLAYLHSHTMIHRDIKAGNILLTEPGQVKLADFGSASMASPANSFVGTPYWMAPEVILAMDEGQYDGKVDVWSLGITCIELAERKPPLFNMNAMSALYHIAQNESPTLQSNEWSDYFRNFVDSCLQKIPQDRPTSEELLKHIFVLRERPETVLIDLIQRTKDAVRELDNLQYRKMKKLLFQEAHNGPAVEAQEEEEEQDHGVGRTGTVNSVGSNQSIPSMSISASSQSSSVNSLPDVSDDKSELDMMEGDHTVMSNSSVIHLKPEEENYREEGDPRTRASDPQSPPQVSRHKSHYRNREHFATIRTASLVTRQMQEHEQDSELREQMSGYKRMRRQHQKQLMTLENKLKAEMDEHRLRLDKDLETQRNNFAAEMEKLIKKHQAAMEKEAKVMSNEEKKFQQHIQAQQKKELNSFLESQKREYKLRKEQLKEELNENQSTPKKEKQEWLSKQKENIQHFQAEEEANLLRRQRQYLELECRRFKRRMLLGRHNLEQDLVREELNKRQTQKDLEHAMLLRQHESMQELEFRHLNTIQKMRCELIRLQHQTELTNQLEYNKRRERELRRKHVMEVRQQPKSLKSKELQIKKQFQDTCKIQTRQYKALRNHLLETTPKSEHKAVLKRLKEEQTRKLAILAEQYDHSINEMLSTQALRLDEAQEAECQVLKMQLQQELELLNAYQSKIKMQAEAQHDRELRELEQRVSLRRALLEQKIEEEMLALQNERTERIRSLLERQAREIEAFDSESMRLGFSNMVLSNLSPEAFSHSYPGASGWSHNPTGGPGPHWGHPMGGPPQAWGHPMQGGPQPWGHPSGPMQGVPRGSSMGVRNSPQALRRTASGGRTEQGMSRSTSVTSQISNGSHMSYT
Briefly: Inhibition of TAO1 Lys2 labeling site in human A-375 cells at 0.5 uM by KiNativ Profiling analysis relative to control. The format is cell-based.

Assay [9] has as its target Serine/threonine-protein kinase WNK1 (Homo sapiens) (UniProt Q9H4A3). Nature of the assay: Inhibition of Wnk1 ACT labeling site in human A-375 cells at 0.5 uM by KiNativ Profiling analysis relative to control. The format is cell-based.
Assay [10] concerns the target Serine/threonine-protein kinase WNK2 (Homo sapiens) (UniProt Q9Y3S1). Briefly: Inhibition of Wnk2 ACT labeling site in human A-375 cells at 0.5 uM by KiNativ Profiling analysis relative to control. Format: cell-based.
In assay [11] the target is RAC-gamma serine/threonine-protein kinase (Homo sapiens) (UniProt Q9Y243). Briefly: Inhibition of AKT3 ATP Loop labeling site in human A-375 cells at 0.05 uM by KiNativ Profiling analysis relative to control. Format: cell-based.
Assay [12] deals with T1, Phosphatidylinositol 5-phosphate 4-kinase type-2 gamma (Homo sapiens). Briefly: Inhibition of PIP4K2C ATP labeling site harbouring VKELPTLKDMDFLNK in human A-375 cells at 0.05 uM by KiNativ Profiling analysis relative to control. The format is cell-based.

Ribosomal protein S6 kinase alpha-3 (Homo sapiens), sequence (P51812 whole entry, the tested form may be a part): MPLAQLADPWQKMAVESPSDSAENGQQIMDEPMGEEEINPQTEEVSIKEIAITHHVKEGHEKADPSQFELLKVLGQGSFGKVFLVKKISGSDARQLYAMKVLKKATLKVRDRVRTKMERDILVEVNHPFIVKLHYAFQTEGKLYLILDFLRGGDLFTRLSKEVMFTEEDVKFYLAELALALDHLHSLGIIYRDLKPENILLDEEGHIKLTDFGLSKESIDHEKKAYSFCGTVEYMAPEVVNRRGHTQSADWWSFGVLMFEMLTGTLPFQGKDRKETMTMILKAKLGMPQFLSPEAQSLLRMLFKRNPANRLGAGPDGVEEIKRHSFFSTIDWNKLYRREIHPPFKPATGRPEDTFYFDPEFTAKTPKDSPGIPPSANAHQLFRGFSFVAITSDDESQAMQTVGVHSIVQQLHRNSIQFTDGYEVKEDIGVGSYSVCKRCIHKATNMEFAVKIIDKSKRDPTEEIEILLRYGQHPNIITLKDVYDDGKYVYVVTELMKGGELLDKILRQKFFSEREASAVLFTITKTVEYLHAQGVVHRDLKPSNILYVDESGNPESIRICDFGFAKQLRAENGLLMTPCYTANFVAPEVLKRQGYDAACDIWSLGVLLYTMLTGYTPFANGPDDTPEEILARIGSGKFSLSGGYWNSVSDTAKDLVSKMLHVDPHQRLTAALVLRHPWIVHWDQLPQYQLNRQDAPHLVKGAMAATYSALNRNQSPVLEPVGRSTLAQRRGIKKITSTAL
Cyclin-dependent kinase 11B (Homo sapiens), sequence (P21127 whole entry): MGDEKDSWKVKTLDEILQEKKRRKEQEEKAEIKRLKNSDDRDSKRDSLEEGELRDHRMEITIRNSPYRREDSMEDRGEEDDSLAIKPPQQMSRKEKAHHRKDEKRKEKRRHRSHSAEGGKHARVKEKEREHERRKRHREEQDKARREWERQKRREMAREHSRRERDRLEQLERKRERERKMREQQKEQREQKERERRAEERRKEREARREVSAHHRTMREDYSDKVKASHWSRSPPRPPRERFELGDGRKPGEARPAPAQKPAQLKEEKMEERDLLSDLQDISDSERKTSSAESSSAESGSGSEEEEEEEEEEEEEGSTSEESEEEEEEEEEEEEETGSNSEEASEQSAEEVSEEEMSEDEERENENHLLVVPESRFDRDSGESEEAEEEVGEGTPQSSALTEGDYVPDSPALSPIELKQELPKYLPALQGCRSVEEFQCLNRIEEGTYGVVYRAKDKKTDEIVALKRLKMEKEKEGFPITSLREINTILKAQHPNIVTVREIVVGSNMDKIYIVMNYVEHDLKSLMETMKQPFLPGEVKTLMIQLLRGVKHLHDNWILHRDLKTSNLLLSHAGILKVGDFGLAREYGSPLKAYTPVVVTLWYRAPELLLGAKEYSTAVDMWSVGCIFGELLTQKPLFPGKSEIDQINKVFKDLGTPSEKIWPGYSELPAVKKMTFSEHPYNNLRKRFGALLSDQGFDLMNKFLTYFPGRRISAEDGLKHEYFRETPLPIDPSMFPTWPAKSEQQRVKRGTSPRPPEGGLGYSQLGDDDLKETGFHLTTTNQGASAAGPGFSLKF
Serine/threonine-protein kinase PLK1 (Homo sapiens), sequence (P53350 whole entry): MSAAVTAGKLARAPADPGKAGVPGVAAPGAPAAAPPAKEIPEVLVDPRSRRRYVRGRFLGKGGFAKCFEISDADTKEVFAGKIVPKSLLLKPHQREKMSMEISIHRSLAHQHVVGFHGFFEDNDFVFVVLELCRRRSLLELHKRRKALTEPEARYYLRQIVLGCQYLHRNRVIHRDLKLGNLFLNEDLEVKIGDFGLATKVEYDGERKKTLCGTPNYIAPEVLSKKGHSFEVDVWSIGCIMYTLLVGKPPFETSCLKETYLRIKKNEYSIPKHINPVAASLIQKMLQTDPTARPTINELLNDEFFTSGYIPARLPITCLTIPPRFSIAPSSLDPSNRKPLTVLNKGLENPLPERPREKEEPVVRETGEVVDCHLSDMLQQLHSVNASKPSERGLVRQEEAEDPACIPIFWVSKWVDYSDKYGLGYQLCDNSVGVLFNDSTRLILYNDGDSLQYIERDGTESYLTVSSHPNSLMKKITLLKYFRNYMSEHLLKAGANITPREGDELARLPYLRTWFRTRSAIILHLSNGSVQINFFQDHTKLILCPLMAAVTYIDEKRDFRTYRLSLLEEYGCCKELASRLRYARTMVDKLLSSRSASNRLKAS
Serine/threonine-protein kinase WNK1 (Homo sapiens), sequence (Q9H4A3 whole entry, looked up): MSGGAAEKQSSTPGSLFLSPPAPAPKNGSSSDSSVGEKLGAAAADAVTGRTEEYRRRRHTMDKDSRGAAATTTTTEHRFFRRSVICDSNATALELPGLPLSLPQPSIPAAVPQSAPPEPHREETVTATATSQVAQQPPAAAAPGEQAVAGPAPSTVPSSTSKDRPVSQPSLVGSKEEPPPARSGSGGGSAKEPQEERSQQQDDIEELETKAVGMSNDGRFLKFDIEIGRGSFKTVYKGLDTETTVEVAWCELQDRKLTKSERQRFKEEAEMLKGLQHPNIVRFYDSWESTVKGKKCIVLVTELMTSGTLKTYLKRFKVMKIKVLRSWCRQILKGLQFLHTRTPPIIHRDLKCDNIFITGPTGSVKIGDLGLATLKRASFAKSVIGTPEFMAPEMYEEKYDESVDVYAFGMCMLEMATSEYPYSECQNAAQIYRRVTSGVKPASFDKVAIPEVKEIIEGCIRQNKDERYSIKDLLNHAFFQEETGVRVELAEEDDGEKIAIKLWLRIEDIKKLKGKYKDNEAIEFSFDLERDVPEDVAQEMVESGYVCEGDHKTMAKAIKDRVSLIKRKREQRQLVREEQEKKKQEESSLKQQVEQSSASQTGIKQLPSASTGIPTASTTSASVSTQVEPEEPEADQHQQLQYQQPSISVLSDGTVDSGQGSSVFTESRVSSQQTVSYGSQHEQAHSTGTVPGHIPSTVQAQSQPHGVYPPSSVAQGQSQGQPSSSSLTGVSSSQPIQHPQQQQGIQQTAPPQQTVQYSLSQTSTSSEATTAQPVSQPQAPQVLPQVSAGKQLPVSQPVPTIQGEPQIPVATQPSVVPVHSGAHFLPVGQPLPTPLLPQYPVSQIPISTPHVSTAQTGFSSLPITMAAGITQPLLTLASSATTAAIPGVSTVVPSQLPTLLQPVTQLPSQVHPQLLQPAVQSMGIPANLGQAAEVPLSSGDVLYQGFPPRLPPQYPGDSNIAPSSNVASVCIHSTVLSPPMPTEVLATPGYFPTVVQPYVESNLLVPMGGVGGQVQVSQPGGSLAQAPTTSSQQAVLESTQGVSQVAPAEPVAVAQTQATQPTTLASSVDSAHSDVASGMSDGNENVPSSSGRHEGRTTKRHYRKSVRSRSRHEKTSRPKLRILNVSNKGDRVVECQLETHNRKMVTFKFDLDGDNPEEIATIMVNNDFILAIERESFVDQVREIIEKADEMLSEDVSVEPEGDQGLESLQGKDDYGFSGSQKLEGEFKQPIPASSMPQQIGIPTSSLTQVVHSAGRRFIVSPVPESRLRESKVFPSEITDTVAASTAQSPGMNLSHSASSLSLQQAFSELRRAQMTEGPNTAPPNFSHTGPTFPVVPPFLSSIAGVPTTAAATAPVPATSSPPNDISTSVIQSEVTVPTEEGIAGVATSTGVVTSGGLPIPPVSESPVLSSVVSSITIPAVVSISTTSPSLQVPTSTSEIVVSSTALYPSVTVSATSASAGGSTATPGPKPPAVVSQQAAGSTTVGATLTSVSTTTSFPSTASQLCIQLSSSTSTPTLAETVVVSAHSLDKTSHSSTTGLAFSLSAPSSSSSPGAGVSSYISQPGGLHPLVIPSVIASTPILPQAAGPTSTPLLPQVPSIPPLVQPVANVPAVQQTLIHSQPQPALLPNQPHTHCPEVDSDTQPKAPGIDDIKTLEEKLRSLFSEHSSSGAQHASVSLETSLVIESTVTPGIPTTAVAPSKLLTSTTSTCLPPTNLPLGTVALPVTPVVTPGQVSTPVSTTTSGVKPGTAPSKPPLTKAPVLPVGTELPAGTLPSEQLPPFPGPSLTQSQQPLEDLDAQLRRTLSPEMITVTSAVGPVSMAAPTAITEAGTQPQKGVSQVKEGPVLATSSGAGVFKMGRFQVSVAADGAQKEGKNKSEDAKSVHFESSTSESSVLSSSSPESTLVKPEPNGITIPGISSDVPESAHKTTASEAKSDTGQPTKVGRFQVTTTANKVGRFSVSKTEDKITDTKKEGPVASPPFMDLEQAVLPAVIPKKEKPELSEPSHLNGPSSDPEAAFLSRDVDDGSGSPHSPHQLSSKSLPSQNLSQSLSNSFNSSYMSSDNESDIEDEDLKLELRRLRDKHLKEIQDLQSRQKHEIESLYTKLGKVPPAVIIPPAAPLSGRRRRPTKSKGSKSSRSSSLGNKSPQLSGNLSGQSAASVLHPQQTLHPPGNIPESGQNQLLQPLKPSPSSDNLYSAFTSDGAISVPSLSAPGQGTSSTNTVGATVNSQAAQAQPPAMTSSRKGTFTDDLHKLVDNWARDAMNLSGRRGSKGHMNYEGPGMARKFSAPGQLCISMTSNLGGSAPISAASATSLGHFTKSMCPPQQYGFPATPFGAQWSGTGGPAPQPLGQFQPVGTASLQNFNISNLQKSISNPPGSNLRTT
Mitogen-activated protein kinase 9, sequence (P45984 whole entry, looked up): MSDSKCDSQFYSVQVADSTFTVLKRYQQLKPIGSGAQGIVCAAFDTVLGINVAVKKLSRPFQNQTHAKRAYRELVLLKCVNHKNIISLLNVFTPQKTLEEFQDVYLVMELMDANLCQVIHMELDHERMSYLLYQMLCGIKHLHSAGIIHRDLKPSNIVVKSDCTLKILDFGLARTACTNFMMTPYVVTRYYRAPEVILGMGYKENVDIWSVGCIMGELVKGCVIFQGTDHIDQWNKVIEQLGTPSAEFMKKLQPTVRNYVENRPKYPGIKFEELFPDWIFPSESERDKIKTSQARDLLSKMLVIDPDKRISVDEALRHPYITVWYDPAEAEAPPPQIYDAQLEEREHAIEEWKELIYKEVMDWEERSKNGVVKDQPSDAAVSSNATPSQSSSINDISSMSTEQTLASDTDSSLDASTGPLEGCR

Consider `CNc1cc(Oc2cc(C(=O)Nc3cc(N4CCN(C)CC4)cc(C(F)(F)F)c3)ccc2C)ncn1`, for which the inhibition in [1] was determined as 7%.
As to `CCN1CCN(Cc2ccc(NC(=O)c3ccc(C)c(/C=C/c4cnc5[nH]ccc5c4OC)c3)cc2C(F)(F)F)CC1`, the concentration for half-maximal inhibition (IC50) in assay [2] was above 10000 nM; in the assay on BaF3, 10 nM. In addition, the inhibition was -2.3% in assay [3]; -9.5% in [4]; 5.7% in assay [5]; -5.8% in assay [6]; -4.1% in assay [7]; 6.6% in assay [8]. Also, the inhibition is 6.9% in assay [9], 6.9% in [10], 20.9% in [11] and -7.3% in assay [12].
For the compound `CNc1cc(Oc2cc(C(=O)Nc3cc(-n4cnc(C)c4)cc(C(F)(F)F)c3)ccc2C)ncn1`, the inhibition in assay [1] is 18.4%.
`CCN1CCN(Cc2ccc(NC(=O)c3ccc(C)c(Oc4ccnc5[nH]ccc45)c3)cc2C(F)(F)F)CC1`: the 50% inhibitory concentration (IC50) in assay [2] was above 10000 nM; in the assay on BaF3 it was 18 nM. Also, the inhibition was 6.8% in [3]; 6.3% in assay [4]; -7.3% in assay [5]; 3.2% in [6]; 7.2% in assay [7]; -5.6% in [8]. Besides, the inhibition in [9] was 3.9%; in assay [10], 3.9%; in [11] it was -3.9%; in [12], -1.1%.

What is called inhibition is the change of the read-out against control, counted positive when it falls. The IC50 is the point on the concentration scale where inhibition reaches its midpoint.

Source of the values: ChEMBL document CHEMBL5696442, “Discovery of type II inhibitors of TGFβ-activated kinase 1 (TAK1) and mitogen-activated protein kinase kinase kinase kinase 2 (MAP4K2)” (J Med Chem, 2015).
